Reference: ChEMBL document CHEMBL1122206, “Use of adenine nucleotide derivatives to assess the potential of exo-active-site-directed reagents as species- or isozyme-specific enzyme inactivators. 5. Interactions of adenosine 5'-triphosphate derivatives with rat pyruvate kinases, Escherichia coli thymidine kinase, and yeast and rat …” (1982)

Tests used:
[1] = target: T1, Hexokinase-2 (Rattus norvegicus) (UniProt P27881); experiment: Time dependent inhibition of hexokinase 2 activity after 6 h, at 5 mM compound
T1 sequence (whole entry): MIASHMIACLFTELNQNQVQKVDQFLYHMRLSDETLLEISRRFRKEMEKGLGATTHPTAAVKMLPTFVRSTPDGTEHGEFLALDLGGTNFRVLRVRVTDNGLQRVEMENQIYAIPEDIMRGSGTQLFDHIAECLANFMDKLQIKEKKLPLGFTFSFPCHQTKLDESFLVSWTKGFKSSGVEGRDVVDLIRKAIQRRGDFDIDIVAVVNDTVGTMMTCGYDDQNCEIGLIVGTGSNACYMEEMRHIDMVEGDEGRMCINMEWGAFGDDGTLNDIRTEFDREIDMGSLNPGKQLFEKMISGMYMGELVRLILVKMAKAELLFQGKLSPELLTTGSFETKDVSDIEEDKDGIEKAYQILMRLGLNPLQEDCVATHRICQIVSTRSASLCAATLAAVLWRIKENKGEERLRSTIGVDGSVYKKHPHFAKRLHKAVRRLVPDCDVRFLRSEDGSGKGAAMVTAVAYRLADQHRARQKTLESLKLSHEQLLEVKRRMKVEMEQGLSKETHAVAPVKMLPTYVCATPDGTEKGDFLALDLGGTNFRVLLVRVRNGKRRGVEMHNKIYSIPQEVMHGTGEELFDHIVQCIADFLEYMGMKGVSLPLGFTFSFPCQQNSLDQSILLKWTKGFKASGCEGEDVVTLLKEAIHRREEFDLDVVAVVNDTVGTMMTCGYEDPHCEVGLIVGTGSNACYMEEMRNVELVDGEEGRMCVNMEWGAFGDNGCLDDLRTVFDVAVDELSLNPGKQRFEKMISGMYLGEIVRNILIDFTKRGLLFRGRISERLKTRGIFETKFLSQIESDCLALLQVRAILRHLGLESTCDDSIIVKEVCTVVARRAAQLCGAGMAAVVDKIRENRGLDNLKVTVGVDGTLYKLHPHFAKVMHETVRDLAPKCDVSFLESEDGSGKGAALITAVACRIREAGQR

[2] = target: T2, Hexokinase-3 (Rattus norvegicus) (UniProt P27926); experiment: Time dependent inhibition of Hexokinase type III activity after 6 h, at 22 degrees celsius, at 5 mM
T2 sequence (whole entry): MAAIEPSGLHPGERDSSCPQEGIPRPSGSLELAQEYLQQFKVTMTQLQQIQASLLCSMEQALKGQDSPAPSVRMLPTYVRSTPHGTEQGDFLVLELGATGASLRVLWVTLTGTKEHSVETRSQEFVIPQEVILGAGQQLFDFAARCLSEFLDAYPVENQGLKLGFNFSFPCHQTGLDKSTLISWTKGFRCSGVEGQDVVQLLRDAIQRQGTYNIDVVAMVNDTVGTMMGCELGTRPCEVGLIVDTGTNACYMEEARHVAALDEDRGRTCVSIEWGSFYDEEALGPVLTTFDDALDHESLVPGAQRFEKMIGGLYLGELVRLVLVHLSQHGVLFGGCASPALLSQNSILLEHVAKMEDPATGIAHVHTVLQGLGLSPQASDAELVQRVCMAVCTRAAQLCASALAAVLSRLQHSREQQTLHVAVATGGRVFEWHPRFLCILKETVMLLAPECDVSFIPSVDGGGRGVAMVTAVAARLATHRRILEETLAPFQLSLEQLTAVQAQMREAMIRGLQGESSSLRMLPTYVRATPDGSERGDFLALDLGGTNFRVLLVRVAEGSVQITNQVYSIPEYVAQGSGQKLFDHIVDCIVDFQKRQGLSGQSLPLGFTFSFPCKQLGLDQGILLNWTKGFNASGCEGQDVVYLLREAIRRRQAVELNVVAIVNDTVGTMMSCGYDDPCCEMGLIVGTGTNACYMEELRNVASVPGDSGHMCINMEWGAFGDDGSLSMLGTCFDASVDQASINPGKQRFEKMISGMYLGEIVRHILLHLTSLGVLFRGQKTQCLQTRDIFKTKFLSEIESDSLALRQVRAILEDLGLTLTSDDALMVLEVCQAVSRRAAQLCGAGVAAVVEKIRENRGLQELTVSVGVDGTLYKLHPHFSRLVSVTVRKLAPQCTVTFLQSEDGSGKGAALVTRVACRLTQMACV

[3] = target: T3, Hexokinase-1 (Rattus norvegicus) (UniProt P05708); experiment: Time dependent inhibition of Hexokinase type I activity after 6 h, at 22 degrees celsius, at 5 mM compound
T3 sequence (whole entry): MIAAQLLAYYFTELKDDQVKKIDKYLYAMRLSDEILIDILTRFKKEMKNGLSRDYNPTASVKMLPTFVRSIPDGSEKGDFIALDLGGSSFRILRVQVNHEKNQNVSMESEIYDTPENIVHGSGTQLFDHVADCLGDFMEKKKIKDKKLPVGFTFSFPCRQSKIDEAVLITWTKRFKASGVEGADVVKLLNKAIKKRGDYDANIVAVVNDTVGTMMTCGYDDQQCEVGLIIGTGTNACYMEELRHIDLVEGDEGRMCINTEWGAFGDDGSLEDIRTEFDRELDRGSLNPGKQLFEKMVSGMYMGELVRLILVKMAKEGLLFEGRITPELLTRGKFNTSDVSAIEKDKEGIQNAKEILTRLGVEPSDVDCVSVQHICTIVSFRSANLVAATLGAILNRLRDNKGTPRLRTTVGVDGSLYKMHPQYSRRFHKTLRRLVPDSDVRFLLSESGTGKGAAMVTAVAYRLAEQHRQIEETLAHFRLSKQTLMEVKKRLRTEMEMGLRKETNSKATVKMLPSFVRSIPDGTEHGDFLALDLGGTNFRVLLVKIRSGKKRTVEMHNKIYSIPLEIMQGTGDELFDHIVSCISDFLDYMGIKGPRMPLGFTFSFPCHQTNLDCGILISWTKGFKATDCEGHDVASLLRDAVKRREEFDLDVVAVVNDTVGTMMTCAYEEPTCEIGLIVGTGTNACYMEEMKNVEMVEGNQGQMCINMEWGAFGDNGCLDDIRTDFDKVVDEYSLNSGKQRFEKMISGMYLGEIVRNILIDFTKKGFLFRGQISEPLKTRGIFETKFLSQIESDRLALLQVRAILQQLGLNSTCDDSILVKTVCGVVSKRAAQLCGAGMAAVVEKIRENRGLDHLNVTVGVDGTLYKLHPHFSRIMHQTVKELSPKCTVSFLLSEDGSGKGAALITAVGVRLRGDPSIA

[4] = test system: Saccharomyces cerevisiae; experiment: Time dependent inhibition of hexokinase activity after 6 hr, at 22 degrees celsius, with 5 mM ATP derivative in yeast.
[5] = target: T1, Hexokinase-2 (Rattus norvegicus); experiment: Substrate activity against Rat hexokinase II as 1:1 Mg complex at 5.0 mM
Outline: (§1)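 Hexokinase activity read at 22 °C as A340 change, coupled to glucose-6-phosphate dehydrogenase, in 0.05 M Tris-HCl pH 7.6 with 6.6 mM MgCl2, 10 mM α-D-glucose and 0.93 mM NADP. Donor was 5.0 mM MgATP derivative (1:1 Mg complex) in place of ATP. Yeast HK was isoelectric-focused. Rat HK I and III came from electrofocused liver extract, HK II from dialysed muscle extract.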

[6] = target: T3, Hexokinase-1 (Rattus norvegicus); experiment: Substrate activity for rat hexokinase I as 1:1 Mg complex at 5.0 mM
Outline: as §1

[7] = target: T2, Hexokinase-3 (Rattus norvegicus); experiment: Substrate activity for rat hexokinase III as 1:1 Mg complex at 5.0 mM
Outline: as §1

[8] = Tested for the velocity of 2.8 mM compound relative to that of 2.8 mM MgATP in the assay
Outline: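 E. coli TK substrate test. 0.5 h after adding inhibitor, the mixture was diluted to 2.8 mM derivative in thymidine assay medium without ATP and with 1.42 mM MnCl2. Incubated 15 min at 37 °C, in the linear range. [14C]TMP formed was compared with that from 2.8 mM ATP under the same conditions.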

[9] = target: Thymidine kinase (Escherichia coli) (UniProt P23331); experiment: Compound was tested for the initial inhibition of thymidine kinase by 1.4 mM compound in the presence of 5.7 mM ATP in Escherichia coli
Thymidine kinase (Escherichia coli), sequence (P23331 whole entry, looked up): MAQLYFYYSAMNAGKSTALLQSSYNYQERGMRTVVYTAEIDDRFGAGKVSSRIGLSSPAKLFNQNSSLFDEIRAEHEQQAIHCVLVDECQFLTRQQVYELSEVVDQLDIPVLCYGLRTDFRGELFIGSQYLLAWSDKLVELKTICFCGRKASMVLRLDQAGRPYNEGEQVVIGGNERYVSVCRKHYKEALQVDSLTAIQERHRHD

[10] = target: Thymidine kinase (Escherichia coli) (UniProt P23331); experiment: Compound was tested for the lose of thymidine kinase activity after 6 hr, at 0 degrees celsius, with 10 mM ATP derivative. values were expressed in percent
[11] = target: Thymidine kinase (Escherichia coli) (UniProt P23331); experiment: Compound was tested for the loss of thymidine kinase activity from Escherichia coli after 6 hr at 0 degrees C at 10 mM
[12] = test system: Saccharomyces cerevisiae; experiment: Substrate activity against yeast hexokinase as 1:1 Mg complexes at 5.0 mM
Outline: as §1

Row | Structure (SMILES) | inhibition [1] | inhibition [2] | inhibition [3] | inhibition [4] | Relative velocity [5] | Relative velocity [6] | Relative velocity [7] | Velocity [8] | inhibition [9] | inhibition [10] | inhibition [11] | Relative velocity [12]
1 | Nc1ncnc2c1nc(NCCCCCCNC(=O)CI)n2[C@@H]1O[C@H](COP(=O)(O)OP(=O)(O)OP(=O)(O)O)[C@@H](O)[C@H]1O | 0% | 0% | 0% | 0% | – | – | – | – | – | – | – | –
2 | CC(=O)NCCCCCCCCNc1ncnc2c1ncn2[C@@H]1O[C@H](COP(=O)(O)OP(=O)(O)OP(=O)(O)O)[C@@H](O)[C@H]1O | – | 0% | 0% | 0% | 0.6 | 1.12 | 1.25 | – | – | – | – | –
3 | O=C(CI)NCCC(=O)NCCCCCCNc1ncnc2c1ncn2[C@@H]1O[C@H](COP(=O)(O)OP(=O)(O)OP(=O)(O)O)[C@@H](O)[C@H]1O | 0% | 0% | 0% | 0% | – | – | – | 53% | 1% | 0% | – | –
4 | O=C(CI)NCCCCCC(=O)NCCCCNc1ncnc2c1ncn2[C@@H]1O[C@H](COP(=O)(O)OP(=O)(O)OP(=O)(O)O)[C@@H](O)[C@H]1O | – | 0% | 0% | 0% | – | – | – | 71% | – | 0% | – | –
5 | CC(=O)NCCCCCC(=O)N(C)CCCCN(C)c1ncnc2c1ncn2[C@@H]1O[C@H](COP(=O)(O)OP(=O)(O)OP(=O)(O)O)[C@@H](O)[C@H]1O | – | – | – | – | – | – | – | 41% | – | – | 0% | –
6 | Nc1ncnc2c1nc(NCCNC(=O)CI)n2[C@@H]1O[C@H](COP(=O)(O)OP(=O)(O)OP(=O)(O)O)[C@@H](O)[C@H]1O | 0% | 0% | 0% | – | – | – | – | – | – | – | – | –
7 | CN(CCCCN(C)c1ncnc2c1ncn2[C@@H]1O[C@H](COP(=O)(O)OP(=O)(O)OP(=O)(O)O)[C@@H](O)[C@H]1O)C(=O)CCCCCCNC(=O)CI | – | – | – | 0% | – | – | – | 55% | 1% | 0% | – | –
8 | CN(CCCN(C)C(=O)CCCNc1ncnc2c1ncn2[C@@H]1O[C@H](COP(=O)(O)OP(=O)(O)OP(=O)(O)O)[C@@H](O)[C@H]1O)C(=O)CCCNC(=O)CI | 0% | 0% | 0% | 0% | 0.43 | 0.63 | 1.02 | > 14% | 8% | 44% | – | 0.94
9 | Nc1ncnc2c1nc(NCCCCNC(=O)CI)n2[C@@H]1O[C@H](COP(=O)(O)OP(=O)(O)OP(=O)(O)O)[C@@H](O)[C@H]1O | 0% | 0% | 0% | – | – | – | – | – | – | – | – | –
10 | O=C(CI)NCCCCCCC(=O)NCCCCCCNc1ncnc2c1ncn2[C@@H]1O[C@H](COP(=O)(O)OP(=O)(O)OP(=O)(O)O)[C@@H](O)[C@H]1O | 0% | – | 0% | 0% | – | – | – | 41% | 12% | 0% | – | –
11 | CN(CCCCCCN(C)c1ncnc2c1ncn2[C@@H]1O[C@H](COP(=O)(O)OP(=O)(O)OP(=O)(O)O)[C@@H](O)[C@H]1O)C(=O)CCCCCNC(=O)CI | – | – | – | – | – | – | – | 49% | 5% | 0% | – | –
12 | Nc1ncnc2c1nc(NCCCCCCCCNC(=O)CI)n2[C@@H]1O[C@H](COP(=O)(O)OP(=O)(O)OP(=O)(O)O)[C@@H](O)[C@H]1O | – | 0% | – | – | 0.82 | 1.16 | 1.81 | – | – | – | 0% | 0.54
13 | O=C(CI)NCCCC(=O)NCCCCCCNc1ncnc2c1ncn2[C@@H]1O[C@H](COP(=O)(O)OP(=O)(O)OP(=O)(O)O)[C@@H](O)[C@H]1O | 0% | 0% | 0% | 0% | 0.91 | 1.3 | 2.02 | 36% | 0% | 0% | – | 1
14 | CN(CCCCN(C)c1ncnc2c1ncn2[C@@H]1O[C@H](COP(=O)(O)OP(=O)(O)OP(=O)(O)O)[C@@H](O)[C@H]1O)C(=O)CCCNC(=O)CI | 0% | 0% | 0% | 0% | 0.35 | 0.88 | 0.93 | > 33% | 0% | 60% | – | 1.2
